In brackets after ≈: the same amount, converted by molar mass. Each block holds one molecule with its values, some of them ahead of it. Activity calls are given as the source filed them. The calls are words filed in the database; no cut-off is given here.
Columns and labels:
[1] = Aqueous kinetic solubility of compound in PBS at pH 7.4 incubated for 24 hrs by Chemiluminescent nitrogen determination assay; assay type: physicochemical; settings: for Kinetic_solubility: buffer, pH 7.4, 24 h; for solubility kinetic at 24 h: PBS, pH 7.4, read-out: Kinetic_solubility
[2] = Antiproliferative activity against human MUG-Chor1 cells assessed as inhibition of cell proliferation at 1 uM incubated for 5 days by WST-1 assay; assay type: functional; parameters: scale not given: the % may be the effect or the level left; settings: time 5 day
[3] = test system: AMO1; assay: Antiproliferative activity against human AMO1 cells assessed as inhibition of cell proliferation at 1 uM incubated for 5 days by WST-1 assay; assay type: functional; parameters: scale not given: the % may be the effect or the level left; settings: time 5 day
[4] = test system: L-363; assay: Antiproliferative activity against carfilzomib-resistant human L-363 cells assessed as inhibition of cell proliferation at 1 uM incubated for 5 days by WST-1 assay; assay type: functional; parameters: scale not given: the % may be the effect or the level left; settings: time 5 day
[5] = test system: L-363; assay: Antiproliferative activity against human L-363 cells assessed as inhibition of cell proliferation at 1 uM incubated for 5 days by WST-1 assay; assay type: functional; parameters: scale not given: the % may be the effect or the level left; settings: time 5 day
[6] = test system: STA-ET-1; assay: (§1) Antiproliferative activity against human STA-ET-1 cells assessed as inhibition of cell proliferation at 1 uM incubated for 5 days by WST-1 assay; assay type: functional; settings: time 5.0 day
In short: (§2)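 Ewing sarcoma cell lines were exposed to a single 1 μM concentration for 5 days. Viability was reported as percent viability, as part of a preliminary single-dose screen.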

[7] = test system: L-363; assay: Antiproliferative activity against bortezomib-resistant human L-363 cells assessed as inhibition of cell proliferation at 1 uM incubated for 5 days by WST-1 assay; assay type: functional; parameters: scale not given: the % may be the effect or the level left; settings: time 5 day
[8] = test system: AMO1; assay: Antiproliferative activity against pomalidomide resistant human AMO1 cells assessed as inhibition of cell proliferation at 1 uM incubated for 5 days by WST-1 assay; assay type: functional; parameters: scale not given: the % may be the effect or the level left; settings: time 5 day
[9] = test system: STA-ET-10; assay: (§3) Antiproliferative activity against human STA-ET-10 cells assessed as inhibition of cell proliferation at 1 uM incubated for 5 days by WST-1 assay; assay type: functional; settings: time 5.0 day; in short: as §2
[10] = Permeability of compound incubated for 5 hrs by PAMPA based CLND assay; assay type: ADME
[11] = test system: MDA-MB-231; assay: Anticancer activity against human MDA-MB-231 cells assessed as cell growth inhibition at 2 to 10 uM incubated for 24 to 72 hrs by WST-1 assay; settings: dose 2-10 µM, time lower […], time upper 72.0 hrs
[12] = as §1; assay type: functional; parameters: scale not given: the % may be the effect or the level left; settings: time 5 day; in short: as §2
[13] = (§4) Antiproliferative activity against human RM-82 cells assessed as inhibition of cell proliferation at 1 uM incubated for 5 days by WST-1 assay; assay type: functional; parameters: scale not given: the % may be the effect or the level left; settings: time 5 day
[14] = as §3; assay type: functional; parameters: scale not given: the % may be the effect or the level left; settings: time 5 day; in short: as §2
[15] = target: T1, Homeodomain-interacting protein kinase 2 (Homo sapiens, UniProt Q9H2X6); assay: Inhibition of wild type human HIPK2 at 1 uM by DiscoverX scanMAX assay relative to control; values are per cent of control
Target sequence in this assay (Q9H2X6 whole entry, looked up): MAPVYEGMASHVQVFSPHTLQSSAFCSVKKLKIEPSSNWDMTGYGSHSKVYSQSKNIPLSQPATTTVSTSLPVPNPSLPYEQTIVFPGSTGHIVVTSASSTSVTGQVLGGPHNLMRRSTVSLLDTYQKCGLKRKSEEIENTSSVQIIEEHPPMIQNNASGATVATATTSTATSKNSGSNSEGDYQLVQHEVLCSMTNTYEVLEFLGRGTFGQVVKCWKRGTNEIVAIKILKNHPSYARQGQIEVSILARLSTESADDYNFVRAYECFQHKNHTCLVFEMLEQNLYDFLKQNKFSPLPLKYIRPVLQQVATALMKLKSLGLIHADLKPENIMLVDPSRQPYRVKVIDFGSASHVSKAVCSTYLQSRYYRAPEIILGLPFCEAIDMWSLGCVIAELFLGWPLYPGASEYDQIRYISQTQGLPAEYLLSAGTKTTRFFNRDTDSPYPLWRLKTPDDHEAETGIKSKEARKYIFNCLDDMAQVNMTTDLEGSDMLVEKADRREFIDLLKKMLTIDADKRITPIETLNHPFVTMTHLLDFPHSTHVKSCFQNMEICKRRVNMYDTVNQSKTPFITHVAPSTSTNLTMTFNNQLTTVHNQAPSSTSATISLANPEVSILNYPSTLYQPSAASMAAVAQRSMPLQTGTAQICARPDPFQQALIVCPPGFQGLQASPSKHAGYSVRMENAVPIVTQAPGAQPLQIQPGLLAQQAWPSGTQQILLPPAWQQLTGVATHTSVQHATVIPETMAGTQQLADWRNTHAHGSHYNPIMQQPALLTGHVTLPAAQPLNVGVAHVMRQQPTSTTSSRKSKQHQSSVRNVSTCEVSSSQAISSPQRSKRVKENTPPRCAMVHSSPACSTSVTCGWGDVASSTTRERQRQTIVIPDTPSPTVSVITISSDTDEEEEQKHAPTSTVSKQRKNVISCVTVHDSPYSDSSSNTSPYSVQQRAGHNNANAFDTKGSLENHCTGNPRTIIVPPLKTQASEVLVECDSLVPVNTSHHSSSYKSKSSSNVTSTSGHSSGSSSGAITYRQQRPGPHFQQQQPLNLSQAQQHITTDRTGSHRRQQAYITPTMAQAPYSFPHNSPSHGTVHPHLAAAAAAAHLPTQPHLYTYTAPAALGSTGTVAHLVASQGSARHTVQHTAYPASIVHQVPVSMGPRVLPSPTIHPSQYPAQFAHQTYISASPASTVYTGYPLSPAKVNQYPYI

[16] = target: Death-associated protein kinase 2 (Homo sapiens, UniProt Q9UIK4); assay: Inhibition of wild type human DAPK2 in presence of ATP by radiometric kinase assay
Death-associated protein kinase 2, sequence (Q9UIK4 whole entry): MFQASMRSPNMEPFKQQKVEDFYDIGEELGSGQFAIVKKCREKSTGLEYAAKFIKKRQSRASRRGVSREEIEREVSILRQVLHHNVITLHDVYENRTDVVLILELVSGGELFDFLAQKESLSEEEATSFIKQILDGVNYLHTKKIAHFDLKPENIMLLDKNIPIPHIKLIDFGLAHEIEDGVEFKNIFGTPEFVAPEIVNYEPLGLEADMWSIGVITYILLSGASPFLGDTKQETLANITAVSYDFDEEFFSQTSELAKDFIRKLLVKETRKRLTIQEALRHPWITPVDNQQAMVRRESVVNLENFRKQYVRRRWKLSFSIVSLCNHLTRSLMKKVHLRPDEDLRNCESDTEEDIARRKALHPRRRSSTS

[17] = test system: RM-82; assay: as §4; assay type: functional; settings: time 5.0 day
[18] = target: T1, Homeodomain-interacting protein kinase 2; assay: Inhibition of wild type human HIPK2 in presence of ATP by radiometric kinase assay
Target sequence in this assay (Q9H2X6 whole entry): as the sequence (Q9H2X6 whole entry, looked up) above

[19] = target: T2, Casein kinase II subunit alpha' (Homo sapiens, UniProt P19784); assay: Inhibition of wild type human CK2alpha' in presence of ATP by radiometric kinase assay
T2 sequence (P19784 whole entry): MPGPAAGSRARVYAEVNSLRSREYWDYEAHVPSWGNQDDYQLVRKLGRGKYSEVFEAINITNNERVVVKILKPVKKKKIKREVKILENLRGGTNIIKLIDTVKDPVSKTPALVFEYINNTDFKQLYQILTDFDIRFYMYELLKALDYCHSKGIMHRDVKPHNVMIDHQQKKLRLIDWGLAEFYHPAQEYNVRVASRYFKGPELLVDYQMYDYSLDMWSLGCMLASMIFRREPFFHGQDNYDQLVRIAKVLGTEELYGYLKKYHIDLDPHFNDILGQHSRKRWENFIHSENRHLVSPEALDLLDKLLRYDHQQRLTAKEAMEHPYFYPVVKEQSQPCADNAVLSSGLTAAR

[20] = target: T3, Casein kinase II subunit alpha (Homo sapiens, UniProt P68400); assay: Inhibition of wild type human CK2alpha in presence of ATP by radiometric kinase assay
T3 sequence (P68400 whole entry, the tested form may be a part): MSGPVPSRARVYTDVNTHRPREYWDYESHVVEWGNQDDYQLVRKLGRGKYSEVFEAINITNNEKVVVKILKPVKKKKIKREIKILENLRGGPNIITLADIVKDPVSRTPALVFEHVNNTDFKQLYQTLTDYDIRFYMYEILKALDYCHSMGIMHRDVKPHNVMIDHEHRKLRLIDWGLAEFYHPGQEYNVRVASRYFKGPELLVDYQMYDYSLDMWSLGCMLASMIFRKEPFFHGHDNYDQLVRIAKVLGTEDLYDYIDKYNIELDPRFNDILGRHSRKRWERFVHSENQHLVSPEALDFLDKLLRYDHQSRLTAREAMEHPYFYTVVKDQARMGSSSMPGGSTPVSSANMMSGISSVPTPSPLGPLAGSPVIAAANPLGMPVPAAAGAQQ

[21] = target: T3, Casein kinase II subunit alpha; assay: Inhibition of C-terminal Nano-Luc fused human CK2alpha expressed in HEK293 cells using NanoBRET NanoGlo substrate in presence of tracer K10 by NanoBRET assay; assay type: cell-based
[22] = target: Phosphatidylinositol 4-phosphate 5-kinase type-1 gamma (Homo sapiens) (UniProt O60331); assay: Inhibition of wild type human PIP5K1C at 1 uM by DiscoverX scanMAX assay relative to control; values are per cent of control
Phosphatidylinositol 4-phosphate 5-kinase type-1 gamma (Homo sapiens), sequence (O60331 whole entry, the tested form may be a part): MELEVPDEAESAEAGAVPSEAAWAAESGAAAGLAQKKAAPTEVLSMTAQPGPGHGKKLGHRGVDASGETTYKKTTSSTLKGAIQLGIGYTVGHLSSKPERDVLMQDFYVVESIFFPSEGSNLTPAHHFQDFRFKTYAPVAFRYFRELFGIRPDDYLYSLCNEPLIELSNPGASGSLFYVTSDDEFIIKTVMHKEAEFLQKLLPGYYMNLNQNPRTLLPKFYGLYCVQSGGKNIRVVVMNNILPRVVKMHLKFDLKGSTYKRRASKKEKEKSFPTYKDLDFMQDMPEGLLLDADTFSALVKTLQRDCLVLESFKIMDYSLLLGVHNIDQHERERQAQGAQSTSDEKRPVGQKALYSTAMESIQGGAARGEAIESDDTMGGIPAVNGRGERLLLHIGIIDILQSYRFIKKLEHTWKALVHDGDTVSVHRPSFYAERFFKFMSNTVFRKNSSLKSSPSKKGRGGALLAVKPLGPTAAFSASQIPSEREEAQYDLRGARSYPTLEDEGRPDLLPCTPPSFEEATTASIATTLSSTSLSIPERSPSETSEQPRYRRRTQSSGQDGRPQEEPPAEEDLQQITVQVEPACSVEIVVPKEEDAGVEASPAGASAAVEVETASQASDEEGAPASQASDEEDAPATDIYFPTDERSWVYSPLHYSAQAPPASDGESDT

[23] = target: T2, Casein kinase II subunit alpha'; assay: Inhibition of C-terminal Nano-Luc fused human CK2alpha' expressed in HEK293 cells using NanoBRET NanoGlo substrate in presence of tracer K5 by NanoBRET assay; assay type: cell-based

SMILES: O=C(O)c1ccc2c(c1)nc(NCCc1cccc(Cl)c1)c1ncncc12
Kinetic_solubility [1]: 109.1 µM

SMILES: O=C(O)c1ccc2c(c1)nc(Nc1ccc3ccccc3c1)c1ncncc12
Kinetic_solubility [1]: 54.3 µM

SMILES: CCC(=O)Nc1cc(Nc2cc(NC3CC3)n3ncc(C#N)c3n2)ccc1C
Activity [2]: 55%
Activity [3]: 9%
Activity [4]: 9%
Activity [5]: 9%
Activity [6]: inactive
Activity [7]: 9%
Activity [8]: 9%
Activity [9]: inactive

SMILES: O=C(O)c1ccc2c(c1)nc(Nc1ccccc1)c1ncncc12
solubility kinetic at 24 h [1]: 168 µM (≈ 53.2 µg/mL)

SMILES: COc1cccc(CCNc2nc3cc(C(=O)O)ccc3c3cncnc23)c1
solubility kinetic at 24 h [1]: 152 µM (≈ 56.8 µg/mL)

SMILES: O=C(O)c1ccc2c(c1)nc(NCc1ccccc1)c1ncncc12
permeability [10]: Permeable
solubility kinetic at 24 h [1]: 211 µM (≈ 69.6 µg/mL)
residual activity [15]: 30%
IC50 [16]: 1.5 µM
Activity [3]: 44%
Activity [5]: 36%
Activity [6]: inactive
Activity [17]: inactive
Activity [9]: inactive
IC50 [18]: 0.6 µM

SMILES: O=C(O)c1ccc2c(c1)nc(Nc1ccccc1Cl)c1ncncc12
Kinetic_solubility [1]: 121.8 µM

SMILES: O=C(O)c1ccc2c(c1)nc(NCCc1cccc(F)c1)c1ncncc12
Kinetic_solubility [1]: 147 µM

SMILES: O=C(O)c1ccc2c(c1)nc(Nc1ccc(Cl)cc1)c1ncncc12
solubility kinetic at 24 h [1]: 209 µM (≈ 73.3 µg/mL)

SMILES: O=C(O)c1ccc2c(c1)nc(NCCc1ccccc1)c1ncncc12
Kinetic_solubility [1]: 146.4 µM

SMILES: O=C(O)c1ccc2c(c1)nc(Nc1ccc(F)c(Cl)c1)c1ncncc12
Kinetic_solubility [1]: 49.1 µM

SMILES: N#Cc1cccc(Nc2nc3cc(C(=O)O)ccc3c3cncnc23)c1
Kinetic_solubility [1]: 66.7 µM
Activity [6]: inactive
Activity [17]: inactive
Activity [9]: inactive

SMILES: O=C(O)c1ccc2c(c1)nc(NCc1ccccc1)c1ncccc12
IC50 [19]: > 10 µM
IC50 [20]: > 10 µM
IC50 [21]: > 10 µM
residual activity [22]: 15%
IC50 [23]: > 10 µM

The next lines start with results.

Kinetic_solubility [1]: 148.4 µM
SMILES: O=C(O)c1ccc2c(c1)nc(Nc1ccc(F)c(Cl)c1)c1ccncc12

solubility kinetic at 24 h [1]: 184 µM (≈ 69.5 µg/mL)
SMILES: O=C(O)c1ccc2c(c1)nc(NCCc1cccc(Cl)c1)c1ccncc12

solubility kinetic at 24 h [1]: 190 µM (≈ 65.8 µg/mL)
SMILES: COc1cccc(Nc2nc3cc(C(=O)O)ccc3c3cnccc23)c1

solubility kinetic at 24 h [1]: 188 µM (≈ 67.8 µg/mL)
SMILES: O=C(O)c1ccc2c(c1)nc(NCCc1cccc(F)c1)c1ccncc12

solubility kinetic at 24 h [1]: 202 µM (≈ 66.7 µg/mL)
SMILES: O=C(O)c1ccc2c(c1)nc(NCc1ccccc1)c1ccncc12

permeability [10]: Permeable
Kinetic_solubility [1]: 277.1 µM
SMILES: O=C(O)c1ccc2c(c1)nc(Nc1cccc(Cl)c1)c1ccncc12 [SILMITASERTIB]
Activity [11]: Active
Activity [12]: 21%
Activity [13]: 63%
Activity [14]: 63%

Kinetic_solubility [1]: 32.8 µM
SMILES: O=C(O)c1ccc2c(c1)nc(Nc1ccc3ccccc3c1)c1ccncc12

solubility kinetic at 24 h [1]: 171 µM (≈ 58.9 µg/mL)
SMILES: O=C(O)c1ccc2c(c1)nc(NCCc1ccccc1)c1ccncc12

solubility kinetic at 24 h [1]: 184 µM (≈ 58.1 µg/mL)
SMILES: O=C(O)c1ccc2c(c1)nc(Nc1ccccc1)c1ccncc12

Kinetic_solubility [1]: 131.7 µM
SMILES: N#Cc1cccc(Nc2nc3cc(C(=O)O)ccc3c3cnccc23)c1
Activity [6]: inactive
Activity [17]: inactive
Activity [9]: inactive

Kinetic_solubility [1]: 25.3 µM
SMILES: O=C(O)c1ccc2c(c1)nc(Nc1ccc(Cl)cc1)c1ccncc12

solubility kinetic at 24 h [1]: 180 µM (≈ 67.4 µg/mL)
SMILES: COc1cccc(CCNc2nc3cc(C(=O)O)ccc3c3cnccc23)c1

solubility kinetic at 24 h [1]: 192 µM (≈ 64.2 µg/mL)
SMILES: O=C(O)c1ccc2c(c1)nc(Nc1cccc(F)c1)c1ncncc12

solubility kinetic at 24 h [1]: 237 µM (≈ 78.9 µg/mL)
SMILES: O=C(O)c1ccc2c(c1)nc(Nc1cccc(F)c1)c1ccncc12

From ChEMBL document CHEMBL5252659, “Discovery of a Potent and Selective Naphthyridine-Based Chemical Probe for Casein Kinase 2” (ACS Med Chem Lett, 2023)
